Experimental data taken from ChEMBL document CHEMBL3352507, “Preparation and antimalarial activity of a novel class of carbohydrate-derived, fused thiochromans” (Eur J Med Chem, 2014).

system: Plasmodium falciparum; assay: Antimalarial activity against Plasmodium falciparum 3D7 after 48 hrs by parasite lactate dehydrogenase assay; assay type: functional, organism-based; details: 3D7, 48 h
Method in brief: (§1)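 Parasite survival read by parasite lactate dehydrogenase (pLDH) assay. Single-concentration prescreen at […]; compounds with 0–15% survival were taken to dose–response. Ten three-fold serial dilutions in triplicate, incubated 48 h in a gassed airtight box, developed with NBT/PES. IC50 from sigmoidal curve of % survival relative to control against log concentration.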

Structure (SMILES)	IC50 [µM]
c1ccc(COC[C@H]2O[C@@H]3c4ccccc4SC[C@@H]3[C@@H](OCc3ccccc3)[C@@H]2OCc2ccccc2)cc1	3.46
Cc1ccc2c(c1)[C@H]1O[C@H](COCc3ccccc3)[C@@H](OCc3ccccc3)[C@H](OCc3ccccc3)[C@H]1CS2	> 100
COc1ccc2c(c1)[C@H]1O[C@H](COCc3ccccc3)[C@@H](OCc3ccccc3)[C@H](OCc3ccccc3)[C@H]1CS2	> 100
Cc1cccc2c1SC[C@@H]1[C@@H](OCc3ccccc3)[C@H](OCc3ccccc3)[C@@H](COCc3ccccc3)O[C@H]21	> 100
Cc1ccc2c(c1)[C@H]1O[C@H](COCc3ccccc3)[C@@H](OCc3ccccc3)[C@H](OCc3ccccc3)[C@H]1C[S@+]2[O-]	> 100
COc1ccc2c(c1)[C@H]1O[C@H](COCc3ccccc3)[C@@H](OCc3ccccc3)[C@H](OCc3ccccc3)[C@H]1C[S@+]2[O-]	2.75
CC(C)(C)c1ccc2c(c1)[C@H]1O[C@H](COCc3ccccc3)[C@@H](OCc3ccccc3)[C@H](OCc3ccccc3)[C@H]1C[S@+]2[O-]	0.3

system: Plasmodium falciparum; assay: Antimalarial activity against Plasmodium falciparum FCR3 after 48 hrs by parasite lactate dehydrogenase assay; assay type: functional, organism-based; details: FCR3, 48 h; method in brief: as §1

Structure (SMILES)	IC50 [µM]
c1ccc(COC[C@H]2O[C@@H]3c4ccccc4SC[C@@H]3[C@@H](OCc3ccccc3)[C@@H]2OCc2ccccc2)cc1	2.05
Cc1ccc2c(c1)[C@H]1O[C@H](COCc3ccccc3)[C@@H](OCc3ccccc3)[C@H](OCc3ccccc3)[C@H]1CS2	3.37
COc1ccc2c(c1)[C@H]1O[C@H](COCc3ccccc3)[C@@H](OCc3ccccc3)[C@H](OCc3ccccc3)[C@H]1CS2	1.73
Cc1cccc2c1SC[C@@H]1[C@@H](OCc3ccccc3)[C@H](OCc3ccccc3)[C@@H](COCc3ccccc3)O[C@H]21	2.26
Cc1ccc2c(c1)[C@H]1O[C@H](COCc3ccccc3)[C@@H](OCc3ccccc3)[C@H](OCc3ccccc3)[C@H]1C[S@+]2[O-]	4.11
COc1ccc2c(c1)[C@H]1O[C@H](COCc3ccccc3)[C@@H](OCc3ccccc3)[C@H](OCc3ccccc3)[C@H]1C[S@+]2[O-]	2.62
CC(C)(C)c1ccc2c(c1)[C@H]1O[C@H](COCc3ccccc3)[C@@H](OCc3ccccc3)[C@H](OCc3ccccc3)[C@H]1C[S@+]2[O-]	0.33

system: not listed separately; assay: Cytotoxicity against human WI38 cells after 48 hrs by SRB assay; assay type: cell-based; details: WI-38, 48 h
Method in brief: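 WI-38 human fetal lung fibroblasts (passages 21–50) in EMEM with 10% FBS, 2 mM L-glutamine and gentamicin, at 37 °C and 5% CO2. Seeded at 10 000 cells/well, grown 24 h, then given compound in DMSO diluted in medium to 5 concentrations for 48 h. Cells were fixed with cold 50% TCA and stained with SRB, and dye was read at 540 nm. IC50 by non-linear regression against untreated controls.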

Structure (SMILES)	IC50 [µM]
c1ccc(COC[C@H]2O[C@@H]3c4ccccc4SC[C@@H]3[C@@H](OCc3ccccc3)[C@@H]2OCc2ccccc2)cc1	> 100
Cc1ccc2c(c1)[C@H]1O[C@H](COCc3ccccc3)[C@@H](OCc3ccccc3)[C@H](OCc3ccccc3)[C@H]1CS2	> 100
COc1ccc2c(c1)[C@H]1O[C@H](COCc3ccccc3)[C@@H](OCc3ccccc3)[C@H](OCc3ccccc3)[C@H]1CS2	> 100
Cc1cccc2c1SC[C@@H]1[C@@H](OCc3ccccc3)[C@H](OCc3ccccc3)[C@@H](COCc3ccccc3)O[C@H]21	> 100
Cc1ccc2c(c1)[C@H]1O[C@H](COCc3ccccc3)[C@@H](OCc3ccccc3)[C@H](OCc3ccccc3)[C@H]1C[S@+]2[O-]	> 100
COc1ccc2c(c1)[C@H]1O[C@H](COCc3ccccc3)[C@@H](OCc3ccccc3)[C@H](OCc3ccccc3)[C@H]1C[S@+]2[O-]	> 100
CC(C)(C)c1ccc2c(c1)[C@H]1O[C@H](COCc3ccccc3)[C@@H](OCc3ccccc3)[C@H](OCc3ccccc3)[C@H]1C[S@+]2[O-]	> 100

system: not listed separately; assay: Cytotoxicity against human WI38 cells assessed as cell viability at 100 uM after 48 hrs by SRB assay; assay type: cell-based, WI-38; details: read-out: Activity
Method in brief: (§2)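 WI-38 fibroblasts (passages 21–50) were seeded at 10 000 cells/well for 24 h, then exposed for 48 h to compound dissolved in DMSO and diluted in medium. Viable cells were fixed with cold 50% trichloroacetic acid and stained with sulforhodamine B. Bound dye was extracted with 10 mM Tris base and read at 540 nm. Viability relative to drug-free cells.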

Structure (SMILES)	viability at 48 h, 100 µM [%]
c1ccc(COC[C@H]2O[C@@H]3c4ccccc4SC[C@@H]3[C@@H](OCc3ccccc3)[C@@H]2OCc2ccccc2)cc1	58.1
Cc1ccc2c(c1)[C@H]1O[C@H](COCc3ccccc3)[C@@H](OCc3ccccc3)[C@H](OCc3ccccc3)[C@H]1CS2	72.8
COc1ccc2c(c1)[C@H]1O[C@H](COCc3ccccc3)[C@@H](OCc3ccccc3)[C@H](OCc3ccccc3)[C@H]1CS2	61
Cc1cccc2c1SC[C@@H]1[C@@H](OCc3ccccc3)[C@H](OCc3ccccc3)[C@@H](COCc3ccccc3)O[C@H]21	68.8
Cc1ccc2c(c1)[C@H]1O[C@H](COCc3ccccc3)[C@@H](OCc3ccccc3)[C@H](OCc3ccccc3)[C@H]1C[S@+]2[O-]	69.7
COc1ccc2c(c1)[C@H]1O[C@H](COCc3ccccc3)[C@@H](OCc3ccccc3)[C@H](OCc3ccccc3)[C@H]1C[S@+]2[O-]	79.9
CC(C)(C)c1ccc2c(c1)[C@H]1O[C@H](COCc3ccccc3)[C@@H](OCc3ccccc3)[C@H](OCc3ccccc3)[C@H]1C[S@+]2[O-]	55.9

system: not listed separately; assay: Cytotoxicity against human WI38 cells assessed as cell viability at 10 uM after 48 hrs by SRB assay; assay type: cell-based, WI-38; details: read-out: Activity; method in brief: as §2

Structure (SMILES)	viability at 48 h, 10 µM [%]
c1ccc(COC[C@H]2O[C@@H]3c4ccccc4SC[C@@H]3[C@@H](OCc3ccccc3)[C@@H]2OCc2ccccc2)cc1	85
Cc1ccc2c(c1)[C@H]1O[C@H](COCc3ccccc3)[C@@H](OCc3ccccc3)[C@H](OCc3ccccc3)[C@H]1CS2	90
COc1ccc2c(c1)[C@H]1O[C@H](COCc3ccccc3)[C@@H](OCc3ccccc3)[C@H](OCc3ccccc3)[C@H]1CS2	90.8
Cc1cccc2c1SC[C@@H]1[C@@H](OCc3ccccc3)[C@H](OCc3ccccc3)[C@@H](COCc3ccccc3)O[C@H]21	85.4
Cc1ccc2c(c1)[C@H]1O[C@H](COCc3ccccc3)[C@@H](OCc3ccccc3)[C@H](OCc3ccccc3)[C@H]1C[S@+]2[O-]	95.9
COc1ccc2c(c1)[C@H]1O[C@H](COCc3ccccc3)[C@@H](OCc3ccccc3)[C@H](OCc3ccccc3)[C@H]1C[S@+]2[O-]	95.8
CC(C)(C)c1ccc2c(c1)[C@H]1O[C@H](COCc3ccccc3)[C@@H](OCc3ccccc3)[C@H](OCc3ccccc3)[C@H]1C[S@+]2[O-]	92.8

system: not listed separately; assay: Cytotoxicity against human WI38 cells assessed as cell viability at 1 uM after 48 hrs by SRB assay; assay type: cell-based, WI-38; details: read-out: Activity; method in brief: as §2

Structure (SMILES)	viability at 48 h, 1 µM [%]
c1ccc(COC[C@H]2O[C@@H]3c4ccccc4SC[C@@H]3[C@@H](OCc3ccccc3)[C@@H]2OCc2ccccc2)cc1	97.6
Cc1ccc2c(c1)[C@H]1O[C@H](COCc3ccccc3)[C@@H](OCc3ccccc3)[C@H](OCc3ccccc3)[C@H]1CS2	97
COc1ccc2c(c1)[C@H]1O[C@H](COCc3ccccc3)[C@@H](OCc3ccccc3)[C@H](OCc3ccccc3)[C@H]1CS2	93.8
Cc1cccc2c1SC[C@@H]1[C@@H](OCc3ccccc3)[C@H](OCc3ccccc3)[C@@H](COCc3ccccc3)O[C@H]21	97.5
Cc1ccc2c(c1)[C@H]1O[C@H](COCc3ccccc3)[C@@H](OCc3ccccc3)[C@H](OCc3ccccc3)[C@H]1C[S@+]2[O-]	99.1
COc1ccc2c(c1)[C@H]1O[C@H](COCc3ccccc3)[C@@H](OCc3ccccc3)[C@H](OCc3ccccc3)[C@H]1C[S@+]2[O-]	97.4
CC(C)(C)c1ccc2c(c1)[C@H]1O[C@H](COCc3ccccc3)[C@@H](OCc3ccccc3)[C@H](OCc3ccccc3)[C@H]1C[S@+]2[O-]	100

system: not listed separately; assay: Cytotoxicity against human WI38 cells assessed as cell viability at 0.1 uM after 48 hrs by SRB assay; assay type: cell-based, WI-38; details: read-out: Activity; method in brief: as §2

Structure (SMILES)	viability at 48 h, 0.1 µM [%]
c1ccc(COC[C@H]2O[C@@H]3c4ccccc4SC[C@@H]3[C@@H](OCc3ccccc3)[C@@H]2OCc2ccccc2)cc1	98.6
Cc1ccc2c(c1)[C@H]1O[C@H](COCc3ccccc3)[C@@H](OCc3ccccc3)[C@H](OCc3ccccc3)[C@H]1CS2	96.3
COc1ccc2c(c1)[C@H]1O[C@H](COCc3ccccc3)[C@@H](OCc3ccccc3)[C@H](OCc3ccccc3)[C@H]1CS2	95.8
Cc1cccc2c1SC[C@@H]1[C@@H](OCc3ccccc3)[C@H](OCc3ccccc3)[C@@H](COCc3ccccc3)O[C@H]21	99.5
Cc1ccc2c(c1)[C@H]1O[C@H](COCc3ccccc3)[C@@H](OCc3ccccc3)[C@H](OCc3ccccc3)[C@H]1C[S@+]2[O-]	101
COc1ccc2c(c1)[C@H]1O[C@H](COCc3ccccc3)[C@@H](OCc3ccccc3)[C@H](OCc3ccccc3)[C@H]1C[S@+]2[O-]	100
CC(C)(C)c1ccc2c(c1)[C@H]1O[C@H](COCc3ccccc3)[C@@H](OCc3ccccc3)[C@H](OCc3ccccc3)[C@H]1C[S@+]2[O-]	102

system: not listed separately; assay: Cytotoxicity against human WI38 cells assessed as cell viability at 0.01 uM after 48 hrs by SRB assay; assay type: cell-based, WI-38; details: read-out: Activity; method in brief: as §2

Structure (SMILES)	viability at 48 h, 0.01 µM [%]
c1ccc(COC[C@H]2O[C@@H]3c4ccccc4SC[C@@H]3[C@@H](OCc3ccccc3)[C@@H]2OCc2ccccc2)cc1	100
Cc1ccc2c(c1)[C@H]1O[C@H](COCc3ccccc3)[C@@H](OCc3ccccc3)[C@H](OCc3ccccc3)[C@H]1CS2	97
COc1ccc2c(c1)[C@H]1O[C@H](COCc3ccccc3)[C@@H](OCc3ccccc3)[C@H](OCc3ccccc3)[C@H]1CS2	97
Cc1cccc2c1SC[C@@H]1[C@@H](OCc3ccccc3)[C@H](OCc3ccccc3)[C@@H](COCc3ccccc3)O[C@H]21	103
Cc1ccc2c(c1)[C@H]1O[C@H](COCc3ccccc3)[C@@H](OCc3ccccc3)[C@H](OCc3ccccc3)[C@H]1C[S@+]2[O-]	103
COc1ccc2c(c1)[C@H]1O[C@H](COCc3ccccc3)[C@@H](OCc3ccccc3)[C@H](OCc3ccccc3)[C@H]1C[S@+]2[O-]	99.8
CC(C)(C)c1ccc2c(c1)[C@H]1O[C@H](COCc3ccccc3)[C@@H](OCc3ccccc3)[C@H](OCc3ccccc3)[C@H]1C[S@+]2[O-]	102
